RGS4 inh: human RGS4 inhibition. 310,000 compounds, 0.45% hits. P49798. HEK293 M3R/RGS4 inducible, Fluo-4 calcium flux; hits give high values; triggered by carbachol at its EC20. B-score at 10 µM;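 active = B-score, a plate-corrected calcium signal, over three deviations above library mean, with baseline fluorescence within five deviations of library mean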;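 also: RGS4 expression induced by doxycycline in cells with stable M3 receptor; B-score is computed from the integrated fluorescence ratio over baseline after carbachol; higher B-score means a larger calcium signal and so more RGS4 inhibition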
Target sequence (P49798 whole entry, looked up): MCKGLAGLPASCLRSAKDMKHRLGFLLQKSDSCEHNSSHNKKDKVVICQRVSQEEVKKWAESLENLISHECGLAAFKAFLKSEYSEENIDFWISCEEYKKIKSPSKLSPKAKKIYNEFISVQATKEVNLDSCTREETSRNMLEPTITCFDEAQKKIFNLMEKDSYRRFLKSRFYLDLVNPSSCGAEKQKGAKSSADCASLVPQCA
MrgX1 antagonist: human MrgX1 receptor antagonism, primary screen; Q96LB2; MRGX1-HEK293 calcium flux, Fluo-4, BAM8-22 antagonism; hits give low values; B-score at 10 µM; 310,000 compounds, 1.3% hits;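 active = calcium-response B-score plate-corrected more than 3 library SD below zero, starting fluorescence within 5 deviations, no agonist response on first addition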;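 also: peak minus trough fluorescence over baseline after final BAM8-22 challenge near maximal dose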
Target sequence (Q96LB2 whole entry, looked up): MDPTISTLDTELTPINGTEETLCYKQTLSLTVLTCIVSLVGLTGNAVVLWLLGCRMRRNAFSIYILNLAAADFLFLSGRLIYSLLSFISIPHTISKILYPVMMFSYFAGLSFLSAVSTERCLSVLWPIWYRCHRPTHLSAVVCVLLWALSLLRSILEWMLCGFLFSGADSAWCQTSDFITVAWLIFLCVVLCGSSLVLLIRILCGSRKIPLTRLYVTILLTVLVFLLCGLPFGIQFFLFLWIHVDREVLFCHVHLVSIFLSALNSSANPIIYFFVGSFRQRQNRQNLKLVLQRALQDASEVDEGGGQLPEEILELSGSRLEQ
MrgX1 PAM: human MrgX1 positive allosteric modulation, primary screen | Q96LB2 | MrgX1-HEK293, Fluo-4 calcium flux, FDSS; hits give high values | B-score at 10 µM | 310,000 compounds, 0.63% hits | AID 588675;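 active = plate-corrected calcium response at least 3 library SD above typical, normal starting fluorescence, not activating the receptor alone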;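 also: compound read alongside a low EC10 to EC30 dose of BAM8-22 agonist; peak minus trough fluorescence over baseline measured at the second addition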
MrgX1 agonist: agonists of human MrgX1 receptor | 310,000 compounds, 0.44% hits | B-score at 10 µM | MrgX1-HEK293 cells, Fluo-4 calcium fluorescence, agonist mode; hits give high values | Q96LB2;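 active = calcium response B-score plate-corrected fluorescence ratio at least 3 library SD, with starting fluorescence B-score inside 5 SD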
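Test system: HEK293 cells stably expressing human MrgX1 receptor; Input: fifteen thousand cells per well; Dosing: compound delivered in addition one of three; Schedule: overnight seeding, then 1 h dark dye loading; Technique: Fluo-4 NW calcium fluorescence; Measure: B-scored fluorescence response ratio; Controls: positive and negative controls per plate.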
RGS4 pot: RGS4 potentiation or activation | 310,000 compounds, 0.92% hits | B-score at 10 µM | HEK293 M3R/inducible RGS4, carbachol calcium flux Fluo4; hits give low values;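 active = B-score of the integrated calcium signal more than 4 SD below the library mean, with starting fluorescence not abnormally high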;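 also: negative B-score means reduced calcium response which marks RGS4 activation or potentiation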
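System – HEK293 FlpIn-TREx cells, stable M3R, doxycycline-inducible RGS4 · Reagent – ECmax carbachol challenge · Times – compound preincubation 20 min at room temperature before agonist · Technique – Fluo4 fluorescence kinetic imaging of calcium · Measure – B score of integrated Fluo4 ratio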
RGS4 block valid: RGS4 inhibitor validation | HEK293 M3R/RGS4, carbachol calcium Fluo-4 fluorescence; carbachol added at its EC20; 0 = buffer wells, 100 = carbachol control | 1,700 compounds, 65% hits | shares compounds with RGS4 inh | calcium response, % at 10 µM;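 active = duplicate-averaged calcium response above the buffer-only control mean plus 5 SD of those controls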;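 also: integrated fluorescence ratio F max minus min over baseline F0; higher response in RGS4-induced cells means RGS4 inhibition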
M3R Ca ctr: checks RGS4 inhibitor effects in non-induced HEK293 M3R cells; activity (percent), % at 10 µM; carbachol calcium Fluo-4; submaximal (EC20) carbachol stimulus; buffer wells 0%, carbachol control wells 100%; AID 493000; shares compounds with RGS4 inh; 1,900 compounds, 20% hits; call rule not given here;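 also: RGS4 induction absent so cells express M3R without RGS4; higher means more calcium signal and flags a non-specific hit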
RGS4 inh ctr2: second counter-screen for RGS4 inhibitors: non-induced cells without carbachol. HEK293 M3R/RGS4 non-induced, Fluo-4 calcium, no carbachol; normalised: buffer wells 0%, carbachol wells 100%. 1,900 compounds, 22% hits. calcium response (agonist-mode artifact), % at 10 µM. AID 493001. shares compounds with RGS4 inh;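 active = duplicate-averaged calcium rise in uninduced cells above buffer wells' mean plus 5 SD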
Large screens that a line does not name were inactive (follow-up assays come after a bar, where shown). An excerpt weighted towards active compounds, which were near 3.5% of everything screened.

Cc1cccc(CCNC(=O)Cn2ncc3c([nH]c4ccccc43)c2=O)c1	none
CC1CC(=O)C=C(O)C1C(=O)OC(C)(C)C (configuration not stated)	none
Cc1cc2nc(CS)[nH]c2cc1C	RGS4 inh 5.9 | RGS4 block valid 28% | M3R Ca ctr inactive | RGS4 inh ctr2 inactive
Cc1ccccc1-c1nc2sc3c(c2c(=O)o1)CCC3	none
Nn1c(Cc2cccc3ccccc23)nnc1SCCOc1ccc(F)cc1	RGS4 inh 6.5 | RGS4 block valid inactive | M3R Ca ctr inactive | RGS4 inh ctr2 inactive
CC1=CC2=NC(=O)/C(=C\c3ccc(OC(=O)c4ccco4)cc3)C(=N)N2O1	none
c1ccc(Cn2nnc3c(N4CCCC4)ncnc32)cc1	none
CCOc1cccc(-c2c(C(=O)N/N=C/c3ccsc3)nnn2-c2nonc2N)c1	none | M3R Ca ctr inactive | RGS4 inh ctr2 inactive
Cc1cc(N=Cc2cc(Cl)ccc2O)no1	RGS4 inh 5.69 | RGS4 block valid 7.0% | M3R Ca ctr 30.5% | RGS4 inh ctr2 inactive
COc1ccc(NC(=O)c2sc3ncn(CC(=O)N4CCCCC4)c(=O)c3c2C)cc1OC	none
CC(=O)Nc1ccc(NC(=O)C(OC(=O)c2ccccc2)C(OC(=O)c2ccccc2)C(=O)O)cc1 (configuration not stated)	none
O=C(C1=C(O)C(=O)N(CCN2CCOCC2)C1c1ccc([N+](=O)[O-])cc1)c1cccs1 (configuration not stated)	none
N#Cc1c(-c2ccccc2)c(-c2ccccc2)nn(CC(=O)NNC(=O)Nc2ccccc2)c1=O	none | RGS4 block valid inactive | M3R Ca ctr inactive | RGS4 inh ctr2 inactive
CCOC(=O)CSc1nc(N)c(C#N)c(-c2cccs2)c1C#N	none
CN1C/C(=C/c2ccsc2)C(=O)/C(=C/c2ccsc2)C1	RGS4 inh 6.8 | RGS4 block valid 9.5% | M3R Ca ctr inactive | RGS4 inh ctr2 inactive
NC(=O)C1CCN(CC(O)COCc2ccccc2Cl)CC1 (configuration not stated)	none
N#Cc1cc2ccccc2nc1SCc1ccccn1	none
CCOC(=O)C(=Cc1cc(=O)c(OC)co1)C(=O)OCC	RGS4 inh 8 (no result: MrgX1 antagonist, MrgX1 PAM, MrgX1 agonist) | RGS4 block valid 15% | M3R Ca ctr inactive | RGS4 inh ctr2 14%
Cc1cc(=O)oc2cc(OC(=O)CCCCCN3C(=O)c4ccccc4C3=O)ccc12	none
Cc1cc(-c2ccc(C)c(S(=O)(=O)Nc3cc(C)on3)c2)on1	none
COCCN(CCOC)S(=O)(=O)c1ccc(Cl)nc1	none
Cc1nn(CC(=O)NCCc2cccs2)c(=O)c2nn(-c3ccccc3)c(C)c12	none | M3R Ca ctr inactive | RGS4 inh ctr2 35.0%
N/C(CCN1CCCCC1)=N/O	none
Cc1c(CN2CCC(CO)(CCOc3ccccc3)CC2)[nH]c2c(Cl)cccc12	none
COc1ccc(/C=C/C(=O)NCCc2ccc(OC)c(OC)c2)cc1	none
O=c1cc(CN2CC(O)Cc3ccc4ccccc4c32)nc2sccn12 (configuration not stated)	RGS4 inh 6 | RGS4 block valid 20% | M3R Ca ctr inactive | RGS4 inh ctr2 inactive
S=c1[nH]nc(-c2cc(-c3ccsc3)n[nH]2)n1-c1cccc2ccccc12	RGS4 inh 6.1 | RGS4 block valid 11% | M3R Ca ctr inactive | RGS4 inh ctr2 inactive
O=C(/C=C/c1ccc(Cl)cc1)N1CCN(c2ccc(Cl)cc2[N+](=O)[O-])CC1	none
ONC(=Nc1ccc(Cl)cc1)c1ccccc1	none
COc1ccc(/C=C2/C(=O)ON=C2c2ccccc2)cc1OC	none | M3R Ca ctr inactive | RGS4 inh ctr2 64%
O=C(Nc1ccccc1N1CCOCC1)c1cc2ccccc2o1	none
COc1ccc(NS(=O)(=O)c2cccc(C(=O)NNC(=O)CNC(=O)c3ccc(C)cc3)c2)cc1	none
COC(=O)/C=C/S(=O)(=O)c1ccc(NC(C)=O)cc1	RGS4 inh 6 | RGS4 block valid 54% | M3R Ca ctr 38% | RGS4 inh ctr2 13%
CC1=C(C(=O)Nc2ccccc2C(F)(F)F)C(c2ccc(C)s2)NC(=S)N1 (configuration not stated)	none
Cn1ccnc1SCC(=O)Nc1ccc(F)c([N+](=O)[O-])c1	none
Cc1ccccc1OCc1nnc(SCC(=O)Nc2ccc(N3CCOCC3)cc2)n1C	none
COc1ccc(NS(=O)(=O)c2ccc(Cl)c(N)c2)cc1Br	RGS4 inh 8.64 | RGS4 block valid 15.0% | M3R Ca ctr 31.5% | RGS4 inh ctr2 inactive
O=[N+]([O-])c1cc(Cl)c(O)c2ncccc12	RGS4 inh 6.71 (no result: MrgX1 antagonist, MrgX1 PAM, MrgX1 agonist) | RGS4 block valid 11.5% | M3R Ca ctr inactive | RGS4 inh ctr2 inactive
O=C(Nc1ccon1)c1sc2cc(Cl)ccc2c1Cl	none
O=C(N/C(=C/c1cccc([N+](=O)[O-])c1)C(=O)N1CCOCC1)c1ccc(Br)cc1	none
O=C1NN(c2ccccc2)C(=O)/C1=C\c1cccc(OC(=O)c2cccs2)c1	RGS4 inh 20, MrgX1 agonist 27 | RGS4 block valid 70% | M3R Ca ctr inactive | RGS4 inh ctr2 inactive
COc1ccc(C)cc1NS(=O)(=O)c1ccc(NC(=O)CN(c2cc([N+](=O)[O-])ccc2C)S(C)(=O)=O)cc1	none | M3R Ca ctr inactive | RGS4 inh ctr2 inactive
Nc1nn2cc(-c3ccccc3)nc2c2ccccc12	none | M3R Ca ctr inactive | RGS4 inh ctr2 inactive
O=[N+]([O-])/C=C/c1cn(Cc2ccccc2)c2ccccc12	RGS4 inh 16 | RGS4 block valid 35% | M3R Ca ctr inactive | RGS4 inh ctr2 88%
O=C(CCN1CCN(c2ccccc2)CC1)c1ccc(Br)cc1	RGS4 inh 27 | RGS4 block valid 16% | M3R Ca ctr inactive | RGS4 inh ctr2 inactive
C=CCNC(=O)COC(=O)c1nc2nccc(C)n2n1	none | M3R Ca ctr inactive | RGS4 inh ctr2 inactive
O=C(CCC(=O)OCC(=O)c1ccc(-c2ccccc2)cc1)Nc1cccc2cccnc12	none
Cc1ccc(NC(=O)C(=O)Nc2ccc(C)cn2)nc1	none

From PubChem
